The target of data set [1] is T1, 3',5'-cyclic-AMP phosphodiesterase 4B (Homo sapiens, UniProt Q07343). The data set can be described thus: Displacement of [methyl-3H]rolipram from PDE4B3 expressed in CHO cells after 1 hr by scintillation counting. The class given is cell-based.
In data set [2] the target is T2, 3',5'-cyclic-AMP phosphodiesterase 4D (Homo sapiens, UniProt Q08499). As to the kind of experiment: Displacement of [methyl-3H]rolipram from PDE4D4 expressed in CHO cells after 1 hr by scintillation counting. It is filed as cell-based.
Data set [3] is described as follows: Selectivity ratio Ki for PDE4D4 to Ki for PDE4B3. The gist of the method: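 Ki ratio, PDE4D over PDE4B, from [3H]-rolipram displacement in CHO lysates expressing PDE4D4 or PDE4B3 (2.5 nM radioligand, 30 °C for 1 h, Cheng–Prusoff Ki).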
A short description of data set [4]: Selectivity ratio of IC50 for PDE4A to IC50 for PDE4B3.
Data set [5] in a line: Selectivity ratio of IC50 for PDE4C to IC50 for PDE4B3.
Data set [6] in a line: Inhibition of PDE3.
Data set [7] in a line: Inhibition of PDE5.
A short description of data set [8]: Inhibition of PDE1.
In data set [9] the target is T1, 3',5'-cyclic-AMP phosphodiesterase 4B. As to the kind of experiment: Inhibition of PDE4B3 expressed in CHO cells assessed as isoproterenol-induced [125I]cAMP accumulation after 15 mins by scintillation counting. The class given is cell-based. A general note: cAMP levels reflect the balance of adenylyl cyclase and phosphodiesterase activity.
For data set [10], the target named is Voltage-gated inwardly rectifying potassium channel KCNH2 (Homo sapiens, UniProt Q12809). The data set can be described thus: Inhibition of human ERG.
The target of data set [11] is T2, 3',5'-cyclic-AMP phosphodiesterase 4D. The data set can be described thus: Inhibition of PDE4D4 expressed in CHO cells assessed as isoproterenol-induced [125I]cAMP accumulation after 15 mins by scintillation counting. The class given is cell-based.
Data set [12] is described as follows: Inhibition of PDE2.
Data set [13] in a line: Inhibition of PDE6.

A word on the Ki: it is the dissociation constant of the complex between target and ligand, obtained from inhibition or displacement. A higher Ki goes with lower affinity. For orientation: IC50 means the concentration needed to halve the response being measured.

T1 sequence (Q07343 whole entry): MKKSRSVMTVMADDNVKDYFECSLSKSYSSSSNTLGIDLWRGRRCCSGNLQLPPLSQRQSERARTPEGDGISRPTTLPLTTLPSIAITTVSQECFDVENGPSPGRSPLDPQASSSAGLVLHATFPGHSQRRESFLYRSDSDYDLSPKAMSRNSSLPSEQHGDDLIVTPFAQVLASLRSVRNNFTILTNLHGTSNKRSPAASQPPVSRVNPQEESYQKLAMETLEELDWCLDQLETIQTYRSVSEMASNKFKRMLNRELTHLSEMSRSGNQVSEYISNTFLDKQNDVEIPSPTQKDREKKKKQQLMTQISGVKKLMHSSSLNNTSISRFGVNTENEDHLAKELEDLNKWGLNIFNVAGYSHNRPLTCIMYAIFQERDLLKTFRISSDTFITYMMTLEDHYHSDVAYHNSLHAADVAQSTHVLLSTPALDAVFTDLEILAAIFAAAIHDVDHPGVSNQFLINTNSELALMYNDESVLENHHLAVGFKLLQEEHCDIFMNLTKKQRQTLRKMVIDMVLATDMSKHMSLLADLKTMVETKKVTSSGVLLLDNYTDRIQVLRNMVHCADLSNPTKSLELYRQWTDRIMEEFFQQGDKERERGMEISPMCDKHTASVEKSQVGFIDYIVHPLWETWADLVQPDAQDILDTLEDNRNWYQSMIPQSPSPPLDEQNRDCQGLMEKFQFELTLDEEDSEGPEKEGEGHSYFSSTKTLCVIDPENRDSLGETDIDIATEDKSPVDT
T2 sequence (Q08499 whole entry): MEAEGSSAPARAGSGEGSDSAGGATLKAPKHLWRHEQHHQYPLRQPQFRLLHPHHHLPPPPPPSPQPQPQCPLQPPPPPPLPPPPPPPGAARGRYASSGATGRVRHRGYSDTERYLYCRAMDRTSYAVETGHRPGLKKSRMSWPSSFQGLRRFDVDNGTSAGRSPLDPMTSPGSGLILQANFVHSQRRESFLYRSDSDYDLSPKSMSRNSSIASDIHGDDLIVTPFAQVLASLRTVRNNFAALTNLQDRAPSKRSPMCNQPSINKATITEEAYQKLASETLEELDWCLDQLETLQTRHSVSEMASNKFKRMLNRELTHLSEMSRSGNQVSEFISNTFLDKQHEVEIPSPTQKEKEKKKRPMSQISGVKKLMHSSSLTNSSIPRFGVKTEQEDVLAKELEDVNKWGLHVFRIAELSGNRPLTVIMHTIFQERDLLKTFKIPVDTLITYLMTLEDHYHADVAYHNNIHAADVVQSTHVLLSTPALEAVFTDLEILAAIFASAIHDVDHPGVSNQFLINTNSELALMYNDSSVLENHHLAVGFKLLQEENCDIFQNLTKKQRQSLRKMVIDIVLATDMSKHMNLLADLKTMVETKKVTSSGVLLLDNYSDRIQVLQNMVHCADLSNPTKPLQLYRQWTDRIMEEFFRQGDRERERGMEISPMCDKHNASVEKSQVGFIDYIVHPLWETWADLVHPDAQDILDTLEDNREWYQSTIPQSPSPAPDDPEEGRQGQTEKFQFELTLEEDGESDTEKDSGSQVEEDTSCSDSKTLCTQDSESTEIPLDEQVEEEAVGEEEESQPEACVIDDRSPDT
Voltage-gated inwardly rectifying potassium channel KCNH2, sequence (Q12809 whole entry): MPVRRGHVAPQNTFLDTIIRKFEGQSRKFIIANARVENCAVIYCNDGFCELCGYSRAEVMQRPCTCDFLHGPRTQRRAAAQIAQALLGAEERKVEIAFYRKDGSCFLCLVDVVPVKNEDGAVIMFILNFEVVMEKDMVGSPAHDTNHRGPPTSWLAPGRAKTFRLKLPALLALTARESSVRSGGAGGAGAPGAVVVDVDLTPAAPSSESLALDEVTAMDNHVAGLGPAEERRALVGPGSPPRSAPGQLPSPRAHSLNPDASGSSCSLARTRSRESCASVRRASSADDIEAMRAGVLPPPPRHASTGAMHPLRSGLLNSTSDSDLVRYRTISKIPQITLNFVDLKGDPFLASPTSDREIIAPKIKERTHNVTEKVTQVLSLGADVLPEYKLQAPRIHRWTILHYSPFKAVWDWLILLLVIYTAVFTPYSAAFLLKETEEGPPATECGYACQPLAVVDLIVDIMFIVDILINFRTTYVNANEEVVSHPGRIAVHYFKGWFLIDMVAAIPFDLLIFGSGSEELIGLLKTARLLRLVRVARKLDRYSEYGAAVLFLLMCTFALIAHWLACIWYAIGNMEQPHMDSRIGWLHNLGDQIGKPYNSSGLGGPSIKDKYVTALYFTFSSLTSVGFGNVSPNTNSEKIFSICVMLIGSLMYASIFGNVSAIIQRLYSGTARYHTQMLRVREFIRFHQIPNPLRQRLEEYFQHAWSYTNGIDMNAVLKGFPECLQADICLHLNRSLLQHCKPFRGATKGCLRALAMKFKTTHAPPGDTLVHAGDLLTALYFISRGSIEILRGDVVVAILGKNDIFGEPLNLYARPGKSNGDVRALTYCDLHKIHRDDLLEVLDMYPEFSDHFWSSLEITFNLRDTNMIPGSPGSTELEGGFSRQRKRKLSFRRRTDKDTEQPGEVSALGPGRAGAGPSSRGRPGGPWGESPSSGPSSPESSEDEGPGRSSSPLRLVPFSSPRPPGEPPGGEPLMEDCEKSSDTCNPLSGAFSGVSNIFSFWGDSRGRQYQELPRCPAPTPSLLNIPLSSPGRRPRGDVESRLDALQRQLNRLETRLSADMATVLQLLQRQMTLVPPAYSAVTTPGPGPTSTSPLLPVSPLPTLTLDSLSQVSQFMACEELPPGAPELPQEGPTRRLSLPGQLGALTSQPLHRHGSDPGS

Turning to `Clc1cccc(-c2nnc(NCCCN3CCN(c4ncccn4)CC3)c3cc4ccccn4c23)c1`, the values for the Ki in data set [1] and in data set [2] were 2.01 µM and 14.2 µM, respectively. In addition, in data set [3], the Ratio Ki came to 7.

As for `O=C(C1CCCC1)N1CCN(CCCNc2nnc(-c3cccc(F)c3)c3c2cc2ccccn23)CC1`, the results for the Ki in [1] and in [2] were 14 µM and 61 µM, respectively. Further, in data set [3], the Ratio Ki came to 4.

Regarding `O=[N+]([O-])c1cccc(-c2nnc(NCCCN3CCN(c4ncccn4)CC3)c3cc4ccccn4c23)c1`, the inhibitory constant (Ki) in [1] was 0.21 µM; in data set [2] it was 2.4 µM. Also, in data set [3], the Ratio Ki was determined as 11.

As for `CCC(=O)N1CCN(CCCNc2nnc(-c3cccc(F)c3)c3c2cc2ccccn23)CC1`, the Ki was 4.9 µM in data set [1] and > 100 µM in data set [2]. Further, the Ratio Ki in data set [3] was > 20.

`Cc1cc2c(NCCCN3CCN(C(=O)c4ccnnc4)CC3)nnc(-c3cccc([N+](=O)[O-])c3)c2n1C`: the Ki in [1] amounted to 4.44 µM; in [2], 51.2 µM. Further, the Ratio Ki in data set [3] turned out to be 12.

For the compound `Cc1cccc(-c2nnc(NCCCN3CCN(c4ncccn4)CC3)c3cc4ccccn4c23)c1`, the values for the Ki in data set [1] and in data set [2] were 4.3 µM and 54.4 µM, respectively. Also, the Ratio Ki in data set [3] came out at 13.

Consider `Cc1cc2c(NCCCN3CCN(C(=O)c4cccnc4)CC3)nnc(-c3cccc([N+](=O)[O-])c3)c2n1C`, for which the values for the inhibition constant Ki in data set [1] and in data set [2] were 0.432 µM and 15.3 µM, respectively. For the same compound, in data set [3], the Ratio Ki was 35.

With `O=C(c1cnccn1)N1CCN(CCCNc2nnc(-c3cccc([N+](=O)[O-])c3)c3c2cc2ccccn23)CC1`, the Ratio IC50 in data set [4] and in data set [5] was > 5 each time. Moreover, the half-maximal inhibitory concentration (IC50) is > 10 µM in data set [6]; > 10 µM in [7]; > 10 µM in data set [8]; 0.389 µM in data set [9]; 4.9 µM in data set [11]; > 10 µM in [12]. Besides, in data set [13], the IC50 was > 10 µM. Besides, the inhibition constant (Ki) came out at 0.0056 µM in [1] and 0.147 µM in [2]. Moreover, in [10], the “inhibition (INH)” value is “Active”. In addition, the Ratio Ki in data set [3] amounted to 26.

`Cc1cc2c(NCCCN3CCN(C(=O)c4ccno4)CC3)nnc(-c3cccc([N+](=O)[O-])c3)c2n1C`: the inhibition constant (Ki) in data set [1] was 5.08 µM; in [2], > 100 µM. Besides, the Ratio Ki in data set [3] is > 20.

Consider `O=C(c1ccccc1)N1CCN(CCCNc2nnc(-c3cccc(F)c3)c3c2cc2ccccn23)CC1`, for which the inhibition constant Ki in data set [1] came to 2.7 µM; in data set [2], 22.2 µM. Besides, the Ratio Ki in data set [3] was determined as 8.

In the case of `Cc1cc2c(NCCCN3CCN(C(=O)c4cncs4)CC3)nnc(-c3cccc([N+](=O)[O-])c3)c2n1C`, the Ki was 0.222 µM in data set [1] and 12.7 µM in data set [2]. Further, the Ratio Ki in data set [3] was 57.

`Cc1cc2c(NCCCN3CCN(C(=O)c4cnccn4)CC3)nnc(-c3cccc([N+](=O)[O-])c3)c2n1C`: the inhibition constant Ki in [1] amounted to 0.077 µM; in data set [2], 4.44 µM. Moreover, the Ratio Ki in [3] amounted to 58.

`Cc1cc2c(NCCCN3CCN(C(=O)c4ccncc4)CC3)nnc(-c3cccc([N+](=O)[O-])c3)c2n1C`: the Ki in data set [1] was 52.2 µM; in data set [2], > 100 µM. The Ratio Ki in data set [3] was > 2.

Consider `Brc1cccc(-c2nnc(NCCCN3CCN(c4ncccn4)CC3)c3cc4ccccn4c23)c1`, for which the results for the Ki in data set [1] and in [2] were 1.44 µM and 17.5 µM, respectively. The Ratio Ki in [3] was 12.

Take `N#Cc1cccc(-c2nnc(NCCCN3CCN(c4ncccn4)CC3)c3cc4ccccn4c23)c1`: the Ki came out at 1.03 µM in data set [1] and 3.35 µM in data set [2]. Further, the Ratio Ki in [3] was 3.

For the compound `Cc1cc2c(NCCCN3CCN(C(=O)c4csnn4)CC3)nnc(-c3cccc([N+](=O)[O-])c3)c2n1C`, the Ki in data set [1] came out at 0.977 µM; in data set [2], 48.6 µM. Further, the Ratio Ki in data set [3] came to 50.

Regarding `Cn1cccc1C(=O)N1CCN(CCCNc2nnc(-c3cccc(F)c3)c3c2cc2ccccn23)CC1`, the figures for the inhibition constant Ki in data set [1] and in data set [2] were 5.2 µM and 65 µM, respectively. For the same compound, the Ratio Ki in data set [3] stood at 12.

Turning to `O=C(c1cnccn1)N1CCN(CCCNc2nnc(-c3ccccc3)c3c2cc2ccccn23)CC1`, the Ki in data set [1] was 0.041 µM; in [2] it was 8.37 µM. In addition, the IC50 was 6.7 µM in [9] and > 100 µM in [11]. In data set [3], the Ratio Ki is 205.

As to `O=C(c1ccccn1)N1CCN(CCCNc2nnc(-c3cccc(F)c3)c3c2cc2ccccn23)CC1`, the figures for the Ki in data set [1] and in data set [2] were 0.241 µM and 18 µM, respectively. For the same compound, in data set [3], the Ratio Ki is 75.

With `Cc1cc2c(NCCCN3CCN(C(=O)c4ncccn4)CC3)nnc(-c3cccc([N+](=O)[O-])c3)c2n1C`, the Ki in [1] is 1 µM; in data set [2] it was > 100 µM. The Ratio Ki in data set [3] is > 100.

`c1ccc(-c2nnc(NCCCN3CCN(c4ncccn4)CC3)c3cc4ccccn4c23)cc1`: the inhibitory constant (Ki) in data set [1] is 2.6 µM; in data set [2] it was 59 µM. The half-inhibitory concentration (IC50) in [9] was 13.2 µM; in data set [11], > 100 µM. Moreover, in data set [3], the Ratio Ki amounted to 23.

Turning to `Cc1cc2c(NCCCN3CCN(C(=O)c4ccccn4)CC3)nnc(-c3cccc([N+](=O)[O-])c3)c2n1C`, the inhibition constant Ki in [1] came to 0.238 µM; in data set [2] it was 11.5 µM. Moreover, the Ratio Ki in data set [3] was found to be 48.

In the case of `CC(=O)N1CCN(CCCNc2nnc(-c3cccc(F)c3)c3c2cc2ccccn23)CC1`, the inhibitory constant (Ki) is 1.9 µM in data set [1] and > 100 µM in data set [2]. Further, in data set [3], the Ratio Ki is > 53.

As for `O=C(c1cccnc1)N1CCN(CCCNc2nnc(-c3cccc(F)c3)c3c2cc2ccccn23)CC1`, the values for the inhibition constant (Ki) in data set [1] and in [2] were 0.413 µM and 19 µM, respectively. In addition, the Ratio Ki in data set [3] was determined as 46.

Consider `Fc1cccc(-c2nnc(NCCCN3CCN(c4ncccn4)CC3)c3cc4ccccn4c23)c1`, for which the Ki in data set [1] worked out at 2.7 µM; in [2], 83 µM. For the same compound, the Ratio Ki in [3] is 29.
